Only a sample is shown.
Apaf-1 act – activators of human Apaf-1 apoptosome, primary screen, biochemical, DEVD-Rh110 fluorescence, uHTS; 330,000 tested, 0.31% active; Apaf-1 apoptosome caspase-3 activation; hits give low values; Apoptotic protease-activating factor 1 (Homo sapiens), O14727; AID 489031, 2010; activity change, negative = activation, % at 20 µM;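 active = activity change at or below -40% at 20 µM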
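Material: reconstituted apoptosome of Apaf-1, cytochrome c, caspase-9, procaspase-3; times: 30 min preincubation, 50 min reaction, room temperature; measured by: fluorescence, 540 nm emission, 480 nm excitation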
Rh110 act interf – Rh110 fluorescence interference by putative Apaf-1 activators, confirmation, artefact control for Apaf-1 activator project, biochemical, 20 µM. shares compounds with Apaf-1 act. quenched caspase reaction, Ex480/Em540. fluorescence interference (activity change), % at 20 µM, hits read low. 980 tested, under 10 active. AID 504616, 2011;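 active = mean activity change at or below -40% when tested at 20 µM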
Apaf-1 act conf – Apaf-1 activators, single-dose retest, confirmation, biochemical, fluorescence, DEVD-Rh110, 20 µM | shares compounds with Apaf-1 act | reconstituted apoptosome caspase-3 activity; hits give low values | activity change, negative = activation, % at 20 µM | 980 tested, 5% active;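 active = mean activity change at or below -40%, meaning activation of 40% or more, at 20 µM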
Active calls of the source: *.

Results for CCCCCCOC(=O)C(C#N)c1nc2ccccc2nc1N1CCN(CC)CC1 (centres undefined) ?
Apaf-1 act: 42

What do the screens show for `O=C(OCC(=O)N1CCN(S(=O)(=O)c2ccccc2)CC1)c1ccc([N+](=O)[O-])o1`?
Apaf-1 act: 80

What do the screens show for `O=C(c1ccc(OCCN2CCCCC2)cc1)c1c(-c2ccc(O)cc2)sc2cc(O)ccc12`?
Apaf-1 act: 47

How did CCN(Cc1ccccc1)S(=O)(=O)c1ccc(C(=O)N(CCCN(C)C)c2nc3cc(C)cc(C)c3s2)cc1 do in these assays?
Apaf-1 act: 42

What do the screens show for `Cc1ccc(Oc2nc(CN3CCOCC3)nc3sc4c(c23)CCC(C)C4)cc1` (centres undefined)?
Apaf-1 act: 41

How did COc1cc(OC)cc(-c2sc3ccc(OC)cc3c2-c2ccc(OCCN3CCCCC3)cc2)c1 do in these assays?
Apaf-1 act: 60

How did COc1ccc2c(c1)c(/C=N/Nc1nc3ccccc3[nH]1)c(C)n2C do in these assays?
Apaf-1 act: 43

Results for OC1C(O)C(O)C(O)C(O)C1O (centres undefined) ?
Apaf-1 act: -1

Results for C[C@H](CO)N1C[C@H](C)[C@@H](CN(C)Cc2ccc(Cl)c(Cl)c2)Oc2c(NC(=O)Cc3ccccc3)cccc2C1=O ?
Apaf-1 act: 44

How did O=C(c1ccco1)[C@@H]1[C@@H]2C(=O)N(c3ccccc3)C(=O)[C@@H]2C2c3ccccc3C=CN21 (some centres undefined) do in these assays?
Apaf-1 act: 86

Results for CC1(C)CC(=O)c2c(-c3cccnc3)n[nH]c2C1 ?
Apaf-1 act: 43

How did CCCCCCCCCC[N+](C)(C)CC/C=C1/c2ccccc2Sc2ccc(Cl)cc21 do in these assays?
Apaf-1 act: 81

How did CC(=O)[C@H]1[C@H](c2cccc(Cl)c2)C(C#N)(C#N)[C@@H]2c3ccccc3C=CN21 do in these assays?
Apaf-1 act: 56

How did CCc1cc2c(NCc3ccco3)ncnc2s1 do in these assays?
Apaf-1 act: -110*; Rh110 act interf: 0; Apaf-1 act conf: 2

What do the screens show for `CC(C)=C1C2C=CC1C1C(=O)N(c3ccc4c(c3)OCO4)C(=O)C21` (centres undefined)?
Apaf-1 act: -71*; Rh110 act interf: 1; Apaf-1 act conf: 10

Results for O=C(c1ccccc1)[C@@H]1[C@@H](C(=O)c2ccc(F)cc2)[C@@]2(C(=O)Nc3ccccc32)[C@H]2c3ccccc3C=CN12 ?
Apaf-1 act: 64

What do the screens show for `CC(C)CNC(=O)c1c(F)c(F)c(F)c(F)c1F`?
Apaf-1 act: -54*; Rh110 act interf: 8; Apaf-1 act conf: 6

Results for O=[N+]([O-])c1cc(CN2CCN(c3cccc(C(F)(F)F)c3)CC2)c2cccnc2c1O ?
Apaf-1 act: 42

How did CCOc1ccc(NC(=O)CN(C)S(=O)(=O)c2ccc(-c3ccc(=O)[nH]n3)s2)cc1 do in these assays?
Apaf-1 act: -86*; Rh110 act interf: 12; Apaf-1 act conf: 17

What do the screens show for `CCCCC[n+]1ccn(C2=C([O-])c3ccccc3C(=O)/C2=N\S(=O)(=O)c2ccc(Br)cc2)c1`?
Apaf-1 act: 61

How did CC(Cn1nnc2ccccc21)C(=O)O (centres undefined) do in these assays?
Apaf-1 act: -107*; Rh110 act interf: 15; Apaf-1 act conf: -14

Results for COc1ccc(N2CCCn3c2nc2c3c(=O)n(Cc3ccc(C)cc3)c(=O)n2C)c(OC)c1 ?
Apaf-1 act: -100*; Rh110 act interf: 8; Apaf-1 act conf: 21

What do the screens show for `COC(=O)c1[nH]c2cc(C)ccc2c1NC(=O)CN1CCc2cc(OC)c(OC)cc2C1`?
Apaf-1 act: -176*; Rh110 act interf: -2; Apaf-1 act conf: 12

How did Cc1[nH]n(-c2ccccc2)c(=O)c1/C=N/N(C)c1ccccc1 do in these assays?
Apaf-1 act: 80

What do the screens show for `COc1cccc(CN(C)C(=O)c2ccc(C)c(S(=O)(=O)N3CCCCC3)c2)c1`?
Apaf-1 act: 40

How did O=C(NCCCN1CCc2ccccc2C1)C1CCN(c2nnc(-n3cccc3)s2)CC1 do in these assays?
Apaf-1 act: 51

Results for C#CCOCCOCCOCCNc1nc(N2CCN(C(=O)[C@H]([C@@H](C)CC)n3cc([C@@H](N)CO)nn3)CC2)nc(N2CCN(C(=O)[C@H](Cc3cc4ccccc4[nH]3)n3cc([C@@H](N)Cc4ccc(O)cc4)nn3)CC2)n1 ?
Apaf-1 act: 57

How did CCn1c(SCC(=O)OC(C)C)nnc1-c1ccccc1 do in these assays?
Apaf-1 act: -76*; Rh110 act interf: -1; Apaf-1 act conf: 7

How did NC(=O)c1c(NC(=O)CCCn2cnc([N+](=O)[O-])n2)sc2c1CCCC2 do in these assays?
Apaf-1 act: -90*; Rh110 act interf: -1; Apaf-1 act conf: 16

What do the screens show for `O=C(NC1CCCC1)c1ccc2nc(-c3ccco3)c(-c3ccco3)nc2c1`?
Apaf-1 act: 44

How did COc1ccc(S(=O)(=O)N2CCN(c3ccc4nnc(-c5ccc(F)cc5)n4n3)CC2)cc1 do in these assays?
Apaf-1 act: 51

How did C#CCOCCOCCOCCNc1nc(N2CCN(C(=O)CCCCCCCCCCNC(=O)Cn3cc(CCCCCN)nn3)CC2)nc(N2CCN(C(=O)CCCCCCCCCCNC(=O)[C@@H]([C@H](C)O)n3cc(C)nn3)CC2)n1 do in these assays?
Apaf-1 act: 49

What do the screens show for `COc1ccc2[nH]c3c(C)c4ccncc4c(C)c3c2c1`?
Apaf-1 act: 76

Results for Cc1ccccc1NC(=S)Nc1cccc2cnccc12 ?
Apaf-1 act: 91

What do the screens show for `COc1cc2c(cc1OC)-c1cc3ccc4c(c3c[n+]1CC2)OCO4`?
Apaf-1 act: 73

How did C/C(=N\NC(=O)CNc1cccc2ccccc12)c1ccccc1 do in these assays?
Apaf-1 act: 83

How did CSc1nncc(/C(C)=N\Nc2cccc(C)c2)n1 do in these assays?
Apaf-1 act: 61

Results for c1ccc(-c2sc3ccccc3c2-c2ccc(OCCN3CCCCC3)cc2)cc1 ?
Apaf-1 act: 52

How did C#CCOCCOCCOCCNc1nc(N2CCN(C(=O)[C@H](Cc3cc4ccccc4[nH]3)n3cc([C@@H](N)C(C)CC)nn3)CC2)nc(N2CCN(C(=O)[C@H](CCCCN)n3cc([C@@H](N)CC(C)C)nn3)CC2)n1 (some centres undefined) do in these assays?
Apaf-1 act: 41

How did Cc1ccc(C)n1-c1nnc(N2CCC(C(=O)NCCCN3CC(C)CC(C)C3)CC2)s1 (centres undefined) do in these assays?
Apaf-1 act: -402*; Rh110 act interf: 6; Apaf-1 act conf: 14

What do the screens show for `NNc1nc2c(Cl)c(Cl)ccc2s1`?
Apaf-1 act: -59*; Rh110 act interf: 0; Apaf-1 act conf: 10

Results for CCN(C(=S)Nc1cccnc1)c1cccc2ccccc12 ?
Apaf-1 act: 85

What do the screens show for `COc1ccc(/C=N/NC(=O)CNC(=O)/C=C/c2ccco2)cc1OC`?
Apaf-1 act: -408*; Rh110 act interf: -8; Apaf-1 act conf: 5

How did CC(=O)O[C@]1(C(C)=O)CC[C@H]2[C@@H]3C[C@H](C)C4=CC(=O)CC[C@]4(C)[C@H]3CC[C@@]21C do in these assays?
Apaf-1 act: 18

What do the screens show for `CCOc1nc2cnccc2n(CC(=O)Nc2ccccc2F)c1=O`?
Apaf-1 act: -49*; Rh110 act interf: -1; Apaf-1 act conf: 7

Source: PubChem BioAssay
